For three compounds, MBC results are on record in ChEMBL document CHEMBL4138266, “Lysine Analogue of Polymyxin B as a Significant Opportunity for Photodynamic Antimicrobial Chemotherapy” (ACS Med Chem Lett, 2018).

SMILES strings stand for the structures. Values after ≈ are worked out from the molar mass of the structure shown. A value given as a limit tells only on which side of the number the result lay.

The test system of data set [1] is Pseudomonas aeruginosa. Description: Photobactericidal activity against Pseudomonas aeruginosa CIP76110 irradiated with white light at 4.83 mW/cm2 for 20 hrs. The format is functional. To be noted: CIP76110, light or radiation study. The method, boiled down: (§1)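 Minimal bactericidal concentration (MBC) was determined in tryptic soy medium with log-phase bacteria at 37 °C. Plates were either kept in the dark or given 20 h of white light at 4.83 mW/cm². MBC was taken as the concentration killing 99.99% of bacteria, i.e. a 4-log reduction versus the untreated control.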

The test system of data set [2] is Escherichia coli. Description: Photobactericidal activity against Escherichia coli CIP54.8T irradiated with white light at 4.83 mW/cm2 for 20 hrs. To be noted: light or radiation study. It is filed as functional. The method, boiled down: as §1
The test system of data set [3] is Staphylococcus aureus. Briefly: Photobactericidal activity against Staphylococcus aureus CIP76.25 irradiated with white light at 4.83 mW/cm2 for 20 hrs. The format is functional. The note with it: CIP76.25, light or radiation study. The method, boiled down: as §1
Data set [4] concerns Escherichia coli. Description: Bactericidal activity against Escherichia coli CIP54.8T incubated for 30 mins under dark conditions. It is filed as organism-based. The note with it: 0.5 h. A digest of the protocol:
as §1

Data set [5] concerns Pseudomonas aeruginosa. Briefly: Bactericidal activity against Pseudomonas aeruginosa CIP76110 incubated for 30 mins under dark conditions. The format is organism-based. The note with it: 0.5 h. The method, boiled down:
as §1

The test system of data set [6] is Staphylococcus aureus. Briefly: Bactericidal activity against Staphylococcus aureus CIP76.25 incubated for 30 mins under dark conditions. It is filed as ADME, organism-based. To be noted: 0.5 h. The method, boiled down: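 S. aureus exposed to compound in PBS 1X for 30 min at 37 °C, then washed three times with PBS. The light arm was white LED irradiation at 4.83 mW/cm² (7 J/cm² = 24 min) at 37 °C. Survival was expressed as % of initial bacterial density.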

Consider `C[n+]1ccc(-c2c3nc(c(-c4cc[n+](C)cc4)c4ccc([nH]4)c(-c4cc[n+](C)cc4)c4nc(c(-c5cc[n+](C)cc5)c5ccc2[nH]5)C=C4)C=C3)cc1`, for which the values for the MBC in the data set on Pseudomonas aeruginosa [1], in the data set with Escherichia coli [2] and with Staphylococcus aureus [3] were 20 µM, 18 µM and 5 µM, respectively.
Take `CCCCCCCC(=O)N[C@@H](CS)C(=O)N[C@H](C(=O)N[C@@H](CCCCN)C(=O)N[C@H]1CCNC(=O)[C@H]([C@@H](C)O)NC(=O)[C@H](CCCCN)NC(=O)[C@H](CCCCN)NC(=O)[C@H](CC(C)C)NC(=O)[C@@H](Cc2ccccc2)NC(=O)[C@H](CCCCN)NC1=O)[C@@H](C)O`: the MBC against Escherichia coli [4] was 50 µM (≈ 65.2 µg/mL); against Pseudomonas aeruginosa [1], more than 100 µM; with Pseudomonas aeruginosa [5], more than 100 µM; against Escherichia coli [2], 50 µM (≈ 65.2 µg/mL).
For `CCCCCCCC(=O)N[C@@H](CS)C(=O)N[C@H](C(=O)N[C@@H](CCN)C(=O)N[C@H]1CCNC(=O)[C@H]([C@@H](C)O)NC(=O)[C@H](CCN)NC(=O)[C@H](CCN)NC(=O)[C@H](CC(C)C)NC(=O)[C@@H](Cc2ccccc2)NC(=O)[C@H](CCN)NC1=O)[C@@H](C)O`, the MBC with Escherichia coli [4] was 5 µM (≈ 5.96 µg/mL); in the data set with Pseudomonas aeruginosa [1], 10 µM (≈ 11.9 µg/mL); with Staphylococcus aureus [6], more than 50 µM; against Pseudomonas aeruginosa [5], 10 µM (≈ 11.9 µg/mL); against Escherichia coli [2] it was 5 µM (≈ 5.96 µg/mL); against Staphylococcus aureus [3] it was more than 50 µM.
